Measured values: ChEMBL document CHEMBL4616704, “Discovery of an Atropisomeric PI3Kβ Selective Inhibitor through Optimization of the Hinge Binding Motif” (ACS Med Chem Lett, 2020)

Legend:
[1] = target: Phosphatidylinositol 4,5-bisphosphate 3-kinase catalytic subunit gamma isoform (Homo sapiens, UniProt P48736); experiment: Inhibition of human full length p110gamma using PIP2 as substrate after 30 mins in presence of ATP at 2xKm concentration by TR-FRET assay
[2] = Dissociation constant, acidic pKa of compound; assay type: physicochemical
[3] = Clearance in human hepatocytes at 1 uM measured up to 250 mins by UHPLC-HRMS analysis; assay type: ADME, cell-based, Hepatocyte
[4] = Apparent permeability across apical to basolateral side in human Caco2 cells at 10 uM after 1 to 2 hrs by LC/MS/MS analysis; assay type: ADME, cell-based; settings: Caco-2
[5] = Apparent permeability across basolateral to apical side in human Caco2 cells at 10 uM after 1 to 2 hrs by LC/MS/MS analysis; assay type: ADME, cell-based; settings: Caco-2
[6] = target: T1, Phosphatidylinositol 4,5-bisphosphate 3-kinase catalytic subunit beta isoform (Homo sapiens, UniProt P42338); experiment: Inhibition of PI3Kbeta in PTEN-deficient human PC3 cells assessed as reduction in AKT phosphorylation at Ser473 residue after 2 hrs by mesoscale assay; assay type: cell-based, PC-3
T1 sequence (P42338 whole entry, canonical isoform): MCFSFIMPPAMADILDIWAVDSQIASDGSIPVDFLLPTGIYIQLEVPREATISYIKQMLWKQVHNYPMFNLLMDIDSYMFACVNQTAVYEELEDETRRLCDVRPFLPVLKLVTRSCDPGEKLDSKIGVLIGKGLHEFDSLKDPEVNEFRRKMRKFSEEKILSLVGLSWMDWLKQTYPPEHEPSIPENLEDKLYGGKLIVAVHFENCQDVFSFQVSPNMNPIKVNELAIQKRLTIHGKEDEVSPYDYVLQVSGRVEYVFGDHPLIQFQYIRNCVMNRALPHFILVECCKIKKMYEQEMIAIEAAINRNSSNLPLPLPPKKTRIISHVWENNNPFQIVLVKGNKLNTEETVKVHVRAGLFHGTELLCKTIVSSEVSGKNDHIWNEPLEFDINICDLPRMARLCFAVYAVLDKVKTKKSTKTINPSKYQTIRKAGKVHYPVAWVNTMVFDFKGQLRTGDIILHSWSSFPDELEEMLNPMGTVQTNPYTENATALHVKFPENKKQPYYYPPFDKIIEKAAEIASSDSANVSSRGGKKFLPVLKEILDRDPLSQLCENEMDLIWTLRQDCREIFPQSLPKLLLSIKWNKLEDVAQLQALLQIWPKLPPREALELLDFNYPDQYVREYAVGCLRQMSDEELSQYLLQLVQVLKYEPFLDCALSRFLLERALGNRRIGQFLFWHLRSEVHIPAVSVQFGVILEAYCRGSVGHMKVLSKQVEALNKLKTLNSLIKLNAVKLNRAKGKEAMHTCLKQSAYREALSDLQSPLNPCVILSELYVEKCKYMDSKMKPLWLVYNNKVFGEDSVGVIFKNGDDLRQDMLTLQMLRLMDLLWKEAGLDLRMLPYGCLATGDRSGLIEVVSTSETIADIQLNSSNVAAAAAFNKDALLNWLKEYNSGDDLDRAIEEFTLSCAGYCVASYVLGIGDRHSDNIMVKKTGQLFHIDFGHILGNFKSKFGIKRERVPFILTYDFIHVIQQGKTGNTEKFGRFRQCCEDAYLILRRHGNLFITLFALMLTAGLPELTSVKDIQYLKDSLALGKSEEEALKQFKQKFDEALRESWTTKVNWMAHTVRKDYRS
Summary of the method: (§1)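 Cellular readout: pAKT1 Ser473 normalized to total AKT1, expressed as units pAKT1 Ser473 per nanogram total AKT1; cells treated under serum-free conditions.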

[7] = target: T1, Phosphatidylinositol 4,5-bisphosphate 3-kinase catalytic subunit beta isoform; experiment: Inhibition of PI3Kbeta in PTEN-deficient human LNCAP cells assessed as reduction in AKT phosphorylation at Ser473 residue after 2 hrs by mesoscale assay; assay type: cell-based; summary of the method: as §1
[8] = target: T1, Phosphatidylinositol 4,5-bisphosphate 3-kinase catalytic subunit beta isoform; experiment: Inhibition of PI3Kbeta in PTEN-deficient human ZR-75-1 cells assessed as reduction in AKT phosphorylation at Ser473 residue after 2 hrs by mesoscale assay; assay type: cell-based; summary of the method: as §1
[9] = Protein binding in Sprague-Dawley rat plasma at 1 mg/kg administered as iv infusion for 30 mins and measured after 24 hrs by ESI-LC/MS/MS analysis; assay type: ADME, organism-based; settings: read-out: PPB (converted)
[10] = Clearance in Sprague-Dawley rat at 1 mg/kg administered as iv infusion for 30 mins and measured after 24 hrs by ESI-LC/MS/MS analysis; assay type: ADME, organism-based; settings: in vivo
[11] = Volume of distribution at steady state in Sprague-Dawley rat at 1 mg/kg administered as iv infusion for 30 mins and measured after 24 hrs by ESI-LC/MS/MS analysis; assay type: ADME, organism-based; settings: in vivo, read-out: Vdss
[12] = Terminal half life in Sprague-Dawley rat at 1 mg/kg administered as iv infusion for 30 mins and measured after 24 hrs by ESI-LC/MS/MS analysis; assay type: ADME, organism-based; settings: in vivo, read-out: beta t1/2 (converted)
[13] = Oral bioavailability in Sprague-Dawley rat at 5 mg/kg dosed via gavage after 24 hrs by ESI-LC/MS/MS analysis; assay type: ADME, organism-based; settings: in vivo
[14] = Protein binding in Beagle dog plasma at 1 mg/kg administered as iv infusion for 30 mins and measured after 24 hrs by ESI-LC/MS/MS analysis; assay type: ADME, organism-based, Canis lupus familiaris; settings: read-out: PPB (converted)
[15] = Clearance in Beagle dog at 1 mg/kg administered as iv infusion for 30 mins and measured after 24 hrs by ESI-LC/MS/MS analysis; assay type: ADME, organism-based, Canis lupus familiaris; settings: in vivo
[16] = Volume of distribution at steady state in Beagle dog at 1 mg/kg administered as iv infusion for 30 mins and measured after 24 hrs by ESI-LC/MS/MS analysis; assay type: ADME, organism-based, Canis lupus familiaris; settings: in vivo, read-out: Vdss
[17] = Terminal half life in Beagle dog at 1 mg/kg administered as iv infusion for 30 mins and measured after 24 hrs by ESI-LC/MS/MS analysis; assay type: ADME, organism-based, Canis lupus familiaris; settings: in vivo, read-out: beta t1/2 (converted)
[18] = Clearance in cynomolgus monkey at 1 mg/kg administered as iv infusion for 30 mins and measured after 24 hrs by ESI-LC/MS/MS analysis; assay type: ADME, organism-based, Macaca fascicularis; settings: in vivo
[19] = Volume of distribution at steady state in cynomolgus monkey at 1 mg/kg administered as iv infusion for 30 mins and measured after 24 hrs by ESI-LC/MS/MS analysis; assay type: ADME, organism-based, Macaca fascicularis; settings: in vivo, read-out: Vdss
[20] = MRT in cynomolgus monkey at 1 mg/kg administered as iv infusion for 30 mins and measured after 24 hrs by ESI-LC/MS/MS analysis; assay type: ADME, organism-based, Macaca fascicularis; settings: in vivo
[21] = Oral bioavailability in cynomolgus monkey at 5 mg/kg dosed via gavage after 24 hrs by ESI-LC/MS/MS analysis; assay type: ADME, organism-based, Macaca fascicularis; settings: in vivo
[22] = Protein binding in rhesus monkey plasma at 1 mg/kg administered as iv infusion for 30 mins and measured after 24 hrs by ESI-LC/MS/MS analysis; assay type: ADME, organism-based, Macaca mulatta; settings: read-out: PPB (converted)
[23] = Clearance in rhesus monkey at 1 mg/kg administered as iv infusion for 30 mins and measured after 24 hrs by ESI-LC/MS/MS analysis; assay type: ADME, organism-based, Macaca mulatta; settings: in vivo
[24] = Volume of distribution at steady state in rhesus monkey at 1 mg/kg administered as iv infusion for 30 mins and measured after 24 hrs by ESI-LC/MS/MS analysis; assay type: ADME, organism-based, Macaca mulatta; settings: in vivo, read-out: Vdss
[25] = Terminal half life in rhesus monkey at 1 mg/kg administered as iv infusion for 30 mins and measured after 24 hrs by ESI-LC/MS/MS analysis; assay type: ADME, organism-based, Macaca mulatta; settings: in vivo, read-out: beta t1/2 (converted)
[26] = MRT in rhesus monkey at 1 mg/kg administered as iv infusion for 30 mins and measured after 24 hrs by ESI-LC/MS/MS analysis; assay type: ADME, organism-based, Macaca mulatta; settings: in vivo
[27] = Ocular toxicity in Beagle dog assessed as irreversible damage by measuring decrease response in visual stimuli at 10 to 40 mg/kg/day administered for 7 days and measured from day 4 to day 7; assay type: organism-based, Canis lupus familiaris; settings: in vivo, 168 h
[28] = Ocular toxicity in Beagle dog assessed as irreversible damage by measuring dilated pupils at 10 to 40 mg/kg/day administered for 7 days and measured from day 4 to day 7; assay type: organism-based, Canis lupus familiaris; settings: in vivo, 168 h
[29] = Ocular toxicity in Beagle dog assessed as irreversible damage by measuring ocular discharge at 10 to 40 mg/kg/day administered for 7 days and measured from day 4 to day 7; assay type: organism-based, Canis lupus familiaris; settings: in vivo, 168 h
[30] = Ocular toxicity in Beagle dog assessed as irreversible damage by measuring choroidal inflammation at 10 to 100 mg/kg/day administered for 7 days measured on day 6 by ERG and OCT analysis; assay type: organism-based, Canis lupus familiaris; settings: in vivo, 168 h
[31] = Ocular toxicity in Beagle dog assessed as irreversible damage by measuring retinal necrosis at 10 to 100 mg/kg/day administered for 7 days by microscopic analysis; assay type: organism-based, Canis lupus familiaris; settings: in vivo, 168 h
[32] = Ocular toxicity in Beagle dog assessed as irreversible damage by measuring retinal detachment at 10 to 100 mg/kg/day administered for 7 days by microscopic analysis; assay type: organism-based, Canis lupus familiaris; settings: in vivo, 168 h
[33] = target: CYP450 (Homo sapiens, UniProt P04798+P05177+P05181+P08684+P10632+P10635+P11509+P11712+P13584+P20813+P20815+P20853+P24462+P24903+P33260+P33261+P51589+P78329+P98187+Q02928+Q08477+Q16678+Q16696+Q5TCH4+Q6VVX0+Q7Z449+Q8TAV3+Q96SQ9+Q9HB55); experiment: Inhibition of human CYP450; assay type: ADME, protein assay
Summary of the method: (§2)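 Binding-assay format used to measure inhibition of major human CYP450 enzymes and hERG.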

[34] = target: Voltage-gated inwardly rectifying potassium channel KCNH2 (Homo sapiens, UniProt Q12809); experiment: Inhibition of human ERG; summary of the method: as §2
Voltage-gated inwardly rectifying potassium channel KCNH2, sequence (Q12809 whole entry): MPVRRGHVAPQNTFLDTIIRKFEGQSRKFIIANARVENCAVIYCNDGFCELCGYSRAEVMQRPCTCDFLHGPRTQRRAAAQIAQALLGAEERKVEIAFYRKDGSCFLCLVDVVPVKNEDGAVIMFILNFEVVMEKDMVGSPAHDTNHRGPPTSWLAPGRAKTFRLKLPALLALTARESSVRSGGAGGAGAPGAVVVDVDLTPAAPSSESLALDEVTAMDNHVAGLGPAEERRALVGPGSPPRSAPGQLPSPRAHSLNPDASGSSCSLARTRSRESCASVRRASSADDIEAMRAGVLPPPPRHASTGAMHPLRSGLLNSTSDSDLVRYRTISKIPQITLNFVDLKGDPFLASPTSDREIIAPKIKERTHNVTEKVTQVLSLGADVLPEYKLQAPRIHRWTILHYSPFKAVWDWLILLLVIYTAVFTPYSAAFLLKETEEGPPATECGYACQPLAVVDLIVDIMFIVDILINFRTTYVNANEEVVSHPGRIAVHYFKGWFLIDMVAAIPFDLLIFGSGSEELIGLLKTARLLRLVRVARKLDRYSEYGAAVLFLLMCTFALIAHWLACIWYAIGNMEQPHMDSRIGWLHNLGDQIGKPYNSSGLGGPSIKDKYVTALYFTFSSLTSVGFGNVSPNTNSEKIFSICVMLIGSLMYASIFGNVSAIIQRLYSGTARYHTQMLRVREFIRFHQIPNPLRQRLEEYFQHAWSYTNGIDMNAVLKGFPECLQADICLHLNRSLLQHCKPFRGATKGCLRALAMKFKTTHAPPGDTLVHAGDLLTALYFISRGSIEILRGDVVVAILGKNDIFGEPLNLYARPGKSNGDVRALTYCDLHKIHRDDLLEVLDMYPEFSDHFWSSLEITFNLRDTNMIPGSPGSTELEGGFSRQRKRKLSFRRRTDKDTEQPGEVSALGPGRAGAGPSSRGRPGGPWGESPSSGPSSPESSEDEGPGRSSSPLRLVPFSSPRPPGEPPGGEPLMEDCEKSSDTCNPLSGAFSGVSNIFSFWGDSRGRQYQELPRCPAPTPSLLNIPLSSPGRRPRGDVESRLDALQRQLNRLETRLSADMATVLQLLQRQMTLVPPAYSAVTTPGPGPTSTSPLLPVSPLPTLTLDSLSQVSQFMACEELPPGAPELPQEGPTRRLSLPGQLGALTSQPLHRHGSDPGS

[35] = Genotoxicity in Salmonella typhimurium by Ames test; assay type: toxicity; settings: salmonella enterica subsp. enterica serovar typhimurium

Phosphatidylinositol 4,5-bisphosphate 3-kinase catalytic subunit gamma isoform, sequence (P48736 whole entry, canonical isoform): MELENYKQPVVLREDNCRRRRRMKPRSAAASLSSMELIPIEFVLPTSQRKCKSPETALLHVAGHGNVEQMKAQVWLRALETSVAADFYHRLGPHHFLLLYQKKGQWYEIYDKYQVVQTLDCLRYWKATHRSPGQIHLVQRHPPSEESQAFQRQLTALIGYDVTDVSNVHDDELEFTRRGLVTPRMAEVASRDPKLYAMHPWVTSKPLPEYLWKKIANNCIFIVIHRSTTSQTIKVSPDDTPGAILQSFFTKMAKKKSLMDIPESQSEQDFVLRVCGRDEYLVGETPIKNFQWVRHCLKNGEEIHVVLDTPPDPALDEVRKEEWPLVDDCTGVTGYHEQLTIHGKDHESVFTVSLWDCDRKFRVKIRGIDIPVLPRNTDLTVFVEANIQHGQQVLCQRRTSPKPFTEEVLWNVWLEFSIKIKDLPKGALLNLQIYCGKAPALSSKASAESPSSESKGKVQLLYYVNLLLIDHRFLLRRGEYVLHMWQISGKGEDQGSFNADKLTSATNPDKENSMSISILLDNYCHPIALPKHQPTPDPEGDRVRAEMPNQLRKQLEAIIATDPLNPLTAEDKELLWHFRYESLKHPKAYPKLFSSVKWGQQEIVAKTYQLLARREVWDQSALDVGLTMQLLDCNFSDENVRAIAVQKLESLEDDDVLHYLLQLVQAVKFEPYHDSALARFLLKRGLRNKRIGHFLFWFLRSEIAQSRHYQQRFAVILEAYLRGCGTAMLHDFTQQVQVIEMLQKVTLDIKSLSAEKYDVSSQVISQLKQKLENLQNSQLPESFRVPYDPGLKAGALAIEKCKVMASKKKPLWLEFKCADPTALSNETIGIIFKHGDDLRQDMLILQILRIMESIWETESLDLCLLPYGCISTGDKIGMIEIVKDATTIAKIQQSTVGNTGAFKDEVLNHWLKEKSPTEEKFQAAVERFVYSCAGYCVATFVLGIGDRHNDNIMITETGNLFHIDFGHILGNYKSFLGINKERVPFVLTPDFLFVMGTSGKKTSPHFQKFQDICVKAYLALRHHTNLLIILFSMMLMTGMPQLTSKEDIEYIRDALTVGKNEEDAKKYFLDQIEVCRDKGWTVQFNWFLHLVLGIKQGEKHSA

IC50 [1]: 6.61 µM
pKa [2]: < 1
CLH at 1 µM [3]: 3.17 mL/min/kg
CLH ([3]; 250 min, 1 µM): 3 mL/min/kg
Papp A→B at 10 µM [4]: 22 ×10⁻⁶ cm/s
Papp B→A at 10 µM [5]: 32 ×10⁻⁶ cm/s
EC50 [6]: 0.012 µM
EC50 [7]: 0.031 µM
EC50 [8]: 0.005 µM
fraction unbound at 24 h [9]: 0.16
clearance [10]: 32.8 mL/min/kg
Vd [11]: 2.5 L/kg
half-life [12]: 1.2 h
bioavailability [13]: 53%
fraction unbound at 24 h [14]: 0.14
clearance [15]: 5.67 mL/min/kg
Vd [16]: 2.5 L/kg
half-life [17]: 5.5 h
clearance [18]: 4.17 mL/min/kg
Vd [19]: 1.3 L/kg
MRT [20]: 5.2 h
bioavailability [21]: 35%
fraction unbound at 24 h [22]: 0.19
clearance [23]: 7.83 mL/min/kg
Vd [24]: 2.6 L/kg
half-life [25]: 4.4 h
MRT [26]: 5.5 h
IC50 [33]: > 25 µM
SMILES: Cc1nc2c(-c3nnc[nH]3)cc(-c3ccnc(C#N)c3)cc2n1-c1ccnc2c(F)ccc(F)c12
Activity [27]: Toxic
Activity [28]: Toxic
Activity [29]: Toxic
Activity [30]: Toxic
Activity [31]: Toxic
Activity [32]: Toxic
IC50 [34]: > 25 µM
Activity [35]: Non-Toxic
